Measurements reported in ChEMBL document CHEMBL1124179, “Nucleotide derivatives of 2,7-diaminomitosene” (1988).

Legend:
[1] = test system: L1210; assay: Uptake of a initial concentration of 100 ug/mL of compound in medium by L1210 cells after 10 min expressed as drug concentration in cells; format: functional, cell-based; settings: Mus musculus
Procedure, shortened: (§1)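 Cultured L1210 leukemia cells were incubated with drug in medium for set times. Cells were then washed in phosphate buffered saline and lysed by sonication in distilled water. Drug in the lysate was measured by HPLC on a short C18 column with methanol-water (65:35), against a peak-height standard curve that was linear over the range. Experiments were run in duplicate.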

[2] = test system: L1210; assay: Uptake of a initial concentration of 100 ug/mL of compound in medium by L1210 cells after 30 min expressed as drug concentration in cells; format: functional, cell-based; settings: Mus musculus; procedure, shortened: as §1
[3] = test system: L1210; assay: Uptake of a initial concentration of 100 ug/mL of compound in medium by L1210 cells after 60 min expressed as drug concentration in cells; format: functional, cell-based; settings: Mus musculus; procedure, shortened: as §1
[4] = test system: L1210; assay: Uptake of a initial concentration of 10 ug/mL of compound in medium by L1210 cells after 30 min expressed as drug concentration in cells; format: functional, cell-based; settings: Mus musculus; procedure, shortened: as §1
[5] = test system: L1210; assay: Uptake of a initial concentration of 10 ug/mL of compound in medium by L1210 cells after 60 min expressed as drug concentration in cells; format: functional, cell-based; settings: Mus musculus; procedure, shortened: as §1
[6] = test system: L1210; assay: Inhibition of L1210 leukemia cells, after exposure to compound for period of 1 hr; format: functional; settings: Mus musculus, L1210, 1 h; read-out: ID50 (the source's name)
Procedure, shortened: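 Soft-agar colony-forming assay using L1210 murine lymphocytic leukemia cells at 4×10^4/mL. Drug exposure was either 1 h or continuous, with continuous dosing done by adding drug to the final plating medium (RPMI 1640, 10% fetal bovine serum, 1% penicillin/streptomycin, 0.3% agar). Read-out is percent survival of colony-forming cells, as the mean of six values (three plates in each of two experiments). ID50 is given as molar concentration.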

[7] = test system: L1210; assay: Uptake of a initial concentration of 10 ug/mL of compound in medium by L1210 cells after 10 min expressed as drug concentration in cells; format: functional, cell-based; settings: Mus musculus; procedure, shortened: as §1
[8] = test system: L1210; assay: The compound was evaluated for survival of L1210 cells, when compound was exposed for a period of 1 hr 1X (10e -5)M conc; format: functional, Mus musculus
Procedure, shortened: (§2)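 L1210 murine lymphocytic leukemia cells at 4×10^4/mL were exposed to drug for 1 h and then cloned in soft agar. The plating medium was RPMI 1640 with 10% fetal bovine serum, 1% penicillin-streptomycin and 0.3% agar. Read-out was percent survival of colony-forming cells, taken as the mean of six values (three plates in each of two experiments).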

[9] = test system: L1210; assay: The compound was evaluated for survival of L1210 cells, when compound was exposed for a period of 1 hr 1X (10e -6)M conc; format: functional, Mus musculus; procedure, shortened: as §2
[10] = test system: L1210; assay: The compound was evaluated for survival of L1210 cells, when compound was exposed for a period of 1 hr 1X (10e -7)Mconc; format: functional, Mus musculus; procedure, shortened: as §2
[11] = test system: L1210; assay: The compound was evaluated for survival of L1210 cells, when compound was exposed for a period of 1 hr 5*(10e -5)M conc; format: functional, Mus musculus; procedure, shortened: as §2
[12] = test system: L1210; assay: The compound was evaluated for survival of L1210 cells, when compound was exposed for a period of […] 1X (10e -7)M conc; format: functional, Mus musculus
Procedure, shortened: (§3)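 In a soft-agar colony-forming assay, L1210 murine lymphocytic leukemia cells (4×10^4/mL) were exposed to drug continuously, with drug added to the final plating medium. That medium was RPMI 1640 with 10% fetal bovine serum, 1% penicillin-streptomycin and 0.3% agar. Read-out was percent survival of colony-forming cells, given as the mean of six values (three plates, two experiments).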

[13] = test system: L1210; assay: The compound was evaluated for survival of L1210 cells, when compound was exposed for a period of […] 1X (10e -8)Mconc; format: functional, Mus musculus; procedure, shortened: as §3
[14] = test system: L1210; assay: The compound was evaluated for survival of L1210 cells, when compound was exposed for a period of […] 1X (10e -9)M conc; format: functional, Mus musculus; procedure, shortened: as §3
[15] = test system: L1210; assay: The compound was evaluated for survival of L1210 cells, when compound was exposed for a period of […] 5*(10e -8)M conc; format: functional, Mus musculus; procedure, shortened: as §3

Row | SMILES | Concentration [1] | Concentration [2] | Concentration [3] | Concentration [4] | Concentration [5] | IC50 [6] | Concentration [7] | Survival [8] | Survival [9] | Survival [10] | Survival [11] | Survival [12] | Survival [13] | Survival [14] | Survival [15]
1 | CC1=C(N)C(=O)c2c(COC(N)=O)c3n(c2C1=O)CC(N)C3OP(=O)(O)OC[C@H]1O[C@@H](n2ccc(=O)[nH]c2=O)[C@H](O)[C@@H]1O (some centres undefined) | 20 µg/mL | 20 µg/mL | 1 µg/mL | 1 µg/mL | 2.5 µg/mL | 13.3 µM | 8 µg/mL | – | – | – | – | – | – | – | –
2 | CC1=C(N)C(=O)c2c(COC(N)=O)c3n(c2C1=O)CC(N)C3[18OH] (centres undefined) | – | – | – | – | – | 62 µM | – | – | – | – | – | – | – | – | –
3 | CC1=C(N)C(=O)c2c(COC(N)=O)c3n(c2C1=O)CC(N)C3OP(=O)(O)OC[C@H]1O[C@@H](n2cc(F)c(=O)[nH]c2=O)C[C@@H]1O (some centres undefined) | – | – | – | – | – | 14 µM | – | – | – | – | – | – | – | – | –
4 | CO[C@@]12[C@H](COC(N)=O)C3=C(C(=O)C(C)=C(N)C3=O)N1C[C@@H]1N[C@@H]12.O=c1[nH]c(=O)n([C@H]2C[C@H](O)[C@@H](CO)O2)cc1F | – | – | – | – | – | – | – | 1% | 48% | 100% | 2% | 3% | 70% | 84% | 42%
5 | O=c1[nH]c(=O)n([C@H]2C[C@H](O)[C@@H](CO)O2)cc1F [FLOXURIDINE] | – | – | – | – | – | – | – | 92% | 94% | 98% | 89% | 62% | 76% | 100% | 68%
6 | CO[C@@]12[C@H](COC(N)=O)C3=C(C(=O)C(C)=C(N)C3=O)N1C[C@@H]1N[C@@H]12 [MITOMYCIN] | – | – | – | – | – | 3.1 µM | – | 1% | 52% | 89% | 2% | 7% | 100% | 98% | 73%
